CTSL1 counter: Fasciola hepatica cathepsin L1 inhibitors, primary screen, counter-screen for PFM18AAP inhibitor project, biochemical, QFRET, fluorogenic peptide substrate | recombinant F. hepatica cathepsin L1, Z-Leu-Arg-MCA fluorescence | inhibition, % at 5.96 µM | AID 1906, 2009 | hit rate 0.49% among 300,000;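 active = inhibition above the mean of all tested compounds plus 3 SD, set per screening campaign, cut at about 17% in these data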;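 also: 0% = plate median of test compound wells and 100% = 1 µM Z-Phe-Ala-diazomethylketone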
UCH37 DUB inh: inhibitors of human UCH37 deubiquitinase, primary screen, biochemical, Ub-AMC cleavage, fluorescence | Ubiquitin carboxyl-terminal hydrolase isozyme L5 (Homo sapiens), Q9Y5K5 | purified proteasome/UCH37 | inhibition, % (concentration not given with the values) | hit rate 0.33% among 330,000 | AID 588478, 2011;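 active = mean inhibition over replicate wells above about 20%, limit read from the data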;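 also: 0% = compound-free wells with enzyme and 100% = wells lacking proteasome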
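Material: human UCH37 enzyme supplied as purified proteasome complex. Measure: % inhibition of Ub-AMC cleavage fluorescence. Medium: pH 7.4 Tris-HCl (50 mM) with ovalbumin, ATP-MgCl2, DTT. Times: 30 min preincubation with enzyme, 25 min cleavage at room temperature. Detection: AMC fluorescence intensity at 355/460 nm.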
UBC13 polyUb: UBC13 polyubiquitin chain formation inhibitors, primary screen, biochemical, TR-FRET, uHTS; inhibition, % at 20 µM; Ubiquitin-conjugating enzyme E2 N (Homo sapiens), P61088; hit rate 0.47% among 330,000; AID 485273, 2010; in the data active = inhibition above about 45%, passing the limit was not always enough
PREPL inhibitor: PREPL enzyme inhibitors, primary screen, biochemical, fluorescence polarization; Prolyl endopeptidase-like (Homo sapiens), Q4J6C6; recombinant PREPL, fluorescence polarization activity-based probe; inhibition, % at 5.96 µM; hit rate 0.68% among 320,000; AID 2751, 2010; in the data active = inhibition above about 43%;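 also: 0% = enzyme with DMSO and 100% = wells lacking enzyme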
Target sequence (Q4J6C6 whole entry, looked up): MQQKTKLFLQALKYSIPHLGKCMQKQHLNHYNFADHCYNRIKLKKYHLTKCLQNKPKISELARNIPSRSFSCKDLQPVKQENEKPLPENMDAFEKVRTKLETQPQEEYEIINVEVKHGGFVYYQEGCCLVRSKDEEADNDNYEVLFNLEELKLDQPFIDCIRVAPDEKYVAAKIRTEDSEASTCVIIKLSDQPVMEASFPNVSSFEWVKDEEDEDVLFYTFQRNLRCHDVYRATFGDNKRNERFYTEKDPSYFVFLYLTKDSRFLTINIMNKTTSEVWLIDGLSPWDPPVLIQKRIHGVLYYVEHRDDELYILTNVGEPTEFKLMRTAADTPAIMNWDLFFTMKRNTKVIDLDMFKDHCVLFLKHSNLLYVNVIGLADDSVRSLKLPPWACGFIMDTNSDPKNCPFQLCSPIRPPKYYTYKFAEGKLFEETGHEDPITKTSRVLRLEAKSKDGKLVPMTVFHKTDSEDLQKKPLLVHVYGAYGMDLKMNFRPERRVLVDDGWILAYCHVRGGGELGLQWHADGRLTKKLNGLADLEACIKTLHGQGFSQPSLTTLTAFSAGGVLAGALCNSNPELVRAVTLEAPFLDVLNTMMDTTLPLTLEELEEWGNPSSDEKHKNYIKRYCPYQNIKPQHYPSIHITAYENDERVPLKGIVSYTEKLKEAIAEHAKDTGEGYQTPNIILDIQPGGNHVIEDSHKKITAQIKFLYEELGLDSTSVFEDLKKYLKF
PP5 primary: PP5 phosphatase inhibitors, primary screen, biochemical, fluorescence | AID 1987, 2009 | purified PP5c, OMFP substrate fluorescence | hit rate 0.18% among 320,000 | Serine/threonine-protein phosphatase 5 (Homo sapiens), P53041 | inhibition, % at 6.7 µM;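 active = inhibition above the campaign's mean inhibition across all tested compounds plus 3 SD, cut at about 9.5% in these data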;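 also: 0% = DMSO only and 100% = 100 µM cantharidin control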
PP1 counter: PP1-alpha phosphatase inhibitors, primary screen, counter-screen for PP5 inhibitor project, biochemical, fluorescence, OMFP substrate, single point; Serine/threonine-protein phosphatase PP1-alpha catalytic subunit (Homo sapiens), P62136; purified PP1alpha; inhibition, % at 6.7 µM; hit rate 0.9% among 320,000; AID 2235, 2010;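 active = inhibition above the mean inhibition of all tested compounds plus 3 SD, computed separately for each screening campaign, cut at about 15% in these data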
An asterisk follows results filed as active; i = inactive; nt = no result given; ! = a repeat was not active. Rows were chosen to be rich in hits. Some 2.3% of all compounds tested hit in one or more screens of this group.

SMILES	CTSL1 counter	UCH37 DUB inh	UBC13 polyUb	PREPL inhibitor	PP5 primary	PP1 counter
COc1ccccc1/C=N/NC(=O)c1ccc(CN2C(=O)c3cccc4cccc2c34)cc1	17.9*	nt	19.7	-2.6	0.7	16.2*
CC(=O)NC(c1cccs1)c1cc([N+](=O)[O-])c2cccnc2c1O (stereo not given)	5.0	20.4*	nt	24.8	4.9	14.1
Cc1ccc(-n2nnnc2Sc2nc([N+](=O)[O-])nn2C)cc1C	8.9	20.1*	-2.2	18.7	0.7	-5.1
COC(=O)CN(C#N)c1nc(SC)nc(N(C)C)n1	29.4*	5.5	20.2	9.0	0.4	-4.6
CC(=NNC(=O)c1ccncc1)C1=C(O)CC(C)(C)CC1=O	nt	3.4	nt	nt	nt	nt
COc1ccc(NC(=O)C(=O)NNC(=O)c2cccs2)cc1	19.2*	7.1	1.5	-4.9	-0.2	0.6
Cc1cccc(C)c1OCC(O)CN1CCC(CN2C(=O)c3cccc4cccc(c34)C2=O)CC1 (stereo not given)	0.1	-36.0	29.4	-0.3	2.2	0.1
COc1ccc(C=NN2CCOCC2)cc1Cn1nc(C)c([N+](=O)[O-])c1C	nt	3.7	nt	nt	nt	nt
Cc1ccsc1C=Nn1c(-c2ccco2)n[nH]c1=S	nt	4.0	nt	nt	nt	nt
OCCOCCn1c(C(CO)Nc2nc(-c3ccccc3Br)cs2)nc2ccccc21 (stereo not given)	21.3*	2.8	10.9	14.3	1.7	-2.4
C/C(CC(=O)Nc1ccc(Cl)c(C(F)(F)F)c1)=N\NC(N)=S	39.9*	nt	6.9	1.3	1.4	-1.4
Cc1cc(C)n(Cc2cccc(C(=O)NN=Cc3ccncc3)c2)n1	nt	-0.9	nt	nt	nt	nt
O=C(CN1CCN(c2nc(-c3ccc(Cl)cc3)cs2)CC1)NCc1ccco1	4.4	1.0	-8.5	20.8	6.3	15.6*
O=C(CSc1ccsc1[N+](=O)[O-])N1CCN(c2ccc(Cl)cc2)CC1	2.9	-19.0	-5.3	43.6*	0.0	4.1
CN(C)C(=S)Nn1c(-c2ccccc2)nc2ccccc2c1=O	0.6	25.1*	1.5	-3.2	0.4	1.1
COc1ccc(C=NNC(=O)c2cccc(OC(F)(F)C(F)F)c2)cc1O	nt	2.2	nt	nt	nt	nt
COc1cccc(-c2nnc(NC(=O)c3cccc(F)c3)o2)c1	-2.1	4.6	-13.2	8.1	3.6	13.6
CN(C)S(=O)(=O)c1cccc(-c2nn(-c3ccccc3)cc2/C=C2\SC(=S)NC2=O)c1	3.3	7.5	nt	-11.8	3.7	16.6*
Cn1c(=O)n(C)c2cc(C=NNC(N)=S)ccc21	nt	5.0	nt	nt	nt	nt
CC(=NNC(=O)c1ccc(Br)cc1)c1cccc(NC(=O)c2cccnc2)c1	nt	1.5	nt	nt	nt	nt
CCC(C=NNC(=O)C(N)=O)CC	nt	-2.0	nt	nt	nt	nt
Cc1cc(C(=O)O)ccc1-n1c(C)cc(/C=C(/C#N)C(=O)Nc2ccccc2)c1C	-0.5	6.6	-21.7	-4.9	1.4	-0.1
COc1cccc2sc(NNC(=O)COc3ccccc3)nc12	1.7	0.7	-2.7	15.0	0.0	1.4
O=C(Cc1cccs1)NN=Cc1ccccc1	nt	-0.2	nt	nt	nt	nt
OCCOCCn1c(C(CO)Nc2nc(-c3cccc(Br)c3)cs2)nc2ccccc21 (stereo not given)	0.0	0.8	27.6	26.8	5.8	-6.0
Cc1cc(C(=O)NN=Cc2ccc([N+](=O)[O-])cc2)c2ccccc2n1	nt	3.5	nt	nt	nt	nt
C/C(=N\NC(=O)c1ccccc1O)C1C(=O)c2ccccc2C1=O	4.0	nt	-22.5	20.9	3.6	8.9
CCC1Oc2ccc(C)cc2N(CC(=O)N(Cc2ccc(C)o2)C2CCCC2)C1=O (stereo not given)	28.0*	6.0	2.4	9.1	5.4	3.4
COc1ccc(-n2c(=O)c3c4c(sc3n3c(=S)[nH]nc23)CCC4)cc1	16.8*	2.5	-0.1	9.2	0.5	-3.6
COc1ccc(NC(=O)C2C3C=CC4(O3)C2C(=O)N(CCN2CCCCC2)C4C(=O)NC2CCCCC2)cc1 (stereo not given)	40.0*	5.1	-0.1	30.7	1.3	7.8
